In ChEMBL document CHEMBL1275537, “In vitro activities of tigecycline and 10 other antimicrobials against nonpigmented rapidly growing mycobacteria” (2008):
In brackets after ≈: the same amount, converted by molar mass.

Legend:
Assay type in all cases: functional
[1] = tested on: Mycobacteroides abscessus; experiment: Antibacterial activity against nonpigmented rapidly growing Mycobacterium abscessus after 3 days by broth microdilution method; settings: 72 h
How it was run: (§1)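 MIC by broth microdilution. Strains are collection strains and clinical isolates, grown on 5% sheep blood tryptic soy agar at 35°C for 4 days in room air. Inoculum is made straight from the blood agar plates in cation-supplemented Mueller-Hinton broth with 0.02% Tween 80. Doubling dilutions run 64 to 0.03 µg/ml. Plates are incubated at 30°C in room air and read at 3 days. E. coli ATCC 25922, S. aureus ATCC 29213 and E. faecalis ATCC 29212 serve as controls. MIC50 and MIC90 are given where ≥10 strains were tested, otherwise the range.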

[2] = tested on: Mycobacteroides chelonae; experiment: Antibacterial activity against nonpigmented rapidly growing Mycobacterium chelonae after 3 days by broth microdilution method; settings: 72 h; how it was run: as §1
[3] = tested on: Mycolicibacterium peregrinum; experiment: Antibacterial activity against nonpigmented rapidly growing Mycobacterium peregrinum after 3 days by broth microdilution method; settings: 72 h; how it was run: as §1
[4] = tested on: Mycolicibacterium fortuitum; experiment: Antibacterial activity against nonpigmented rapidly growing Mycobacterium fortuitum after 3 days by broth microdilution method; settings: 72 h; how it was run: as §1
[5] = tested on: Mycobacterium mucogenicum; experiment: Antibacterial activity against nonpigmented rapidly growing Mycobacterium mucogenicum after 3 days by broth microdilution method; settings: Mycolicibacterium mucogenicum, 72 h; how it was run: as §1
[6] = tested on: Mycolicibacterium mageritense; experiment: Antibacterial activity against nonpigmented rapidly growing Mycobacterium mageritense after 3 days by broth microdilution method; settings: 72 h; how it was run: as §1
[7] = tested on: Mycobacterium alvei; experiment: Antibacterial activity against nonpigmented rapidly growing Mycobacterium alvei after 3 days by broth microdilution method; settings: Mycolicibacterium alvei, 72 h; how it was run: as §1
[8] = tested on: Mycolicibacterium smegmatis; experiment: Antibacterial activity against nonpigmented rapidly growing Mycobacterium smegmatis after 3 days by broth microdilution method; settings: 72 h; how it was run: as §1
[9] = tested on: Mycobacterium porcinum; experiment: Antibacterial activity against nonpigmented rapidly growing Mycobacterium porcinum after 3 days by broth microdilution method; settings: Mycolicibacterium porcinum, 72 h; how it was run: as §1
[10] = tested on: Mycobacterium septicum; experiment: Antibacterial activity against nonpigmented rapidly growing Mycobacterium septicum after 3 days by broth microdilution method; settings: Mycolicibacterium septicum, 72 h; how it was run: as §1
[11] = tested on: Mycobacterium wolinskyi; experiment: Antibacterial activity against nonpigmented rapidly growing Mycobacterium wolinskyi after 3 days by broth microdilution method; settings: Mycolicibacterium wolinskyi, 72 h; how it was run: as §1

SMILES	MIC50 [1] [µg/mL]	MIC90 [1] [µg/mL]	MIC50 [2] [µg/mL]	MIC90 [2] [µg/mL]	MIC50 [3] [µg/mL]	MIC90 [3] [µg/mL]	MIC50 [4] [µg/mL]	MIC90 [4] [µg/mL]	MIC [5] [µg/mL]	MIC [6] [µg/mL]	MIC [7] [µg/mL]	MIC [8] [µg/mL]	MIC [9] [µg/mL]	MIC [10] [µg/mL]	MIC [11] [µg/mL]
C[C@H]1COc2c(N3CCN(C)CC3)c(F)cc3c(=O)c(C(=O)O)cn1c23.C[C@H]1COc2c(N3CCN(C)CC3)c(F)cc3c(=O)c(C(=O)O)cn1c23.O [LEVOFLOXACIN]	16	32	0.5	8	0.06	0.25	0.06	0.25	0.06	≤ 0.03	≤ 0.03	≤ 0.03	0.06	0.12	0.06
CC[C@H]1OC(=O)[C@H](C)[C@@H](O[C@H]2C[C@@](C)(OC)[C@@H](O)[C@H](C)O2)[C@H](C)[C@@H](O[C@@H]2O[C@H](C)C[C@H](N(C)C)[C@H]2O)[C@](C)(OC)C[C@@H](C)C(=O)[C@H](C)[C@@H](O)[C@]1(C)O [CLARITHROMYCIN]	≤ 0.03	1 (≈ 1.34 µM)	0.06 (≈ 0.0802 µM)	4 (≈ 5.35 µM)	0.06 (≈ 0.0802 µM)	2 (≈ 2.67 µM)	2 (≈ 2.67 µM)	16 (≈ 21.4 µM)	≤ 0.03	2 (≈ 2.67 µM)	≤ 0.03	≤ 0.03	0.5 (≈ 0.668 µM)	≤ 0.03	32 (≈ 42.8 µM)
CC[C@H]1OC(=O)[C@H](C)[C@@H](O[C@H]2C[C@@](C)(OC)[C@@H](O)[C@H](C)O2)[C@H](C)[C@@H](O[C@@H]2O[C@H](C)C[C@H](N(C)C)[C@H]2O)[C@](C)(O)C[C@@H](C)C(=O)[C@H](C)[C@@H](O)[C@]1(C)O [ERYTHROMYCIN]	1 (≈ 1.36 µM)	16 (≈ 21.8 µM)	0.5 (≈ 0.681 µM)	32 (≈ 43.6 µM)	1 (≈ 1.36 µM)	16 (≈ 21.8 µM)	64 (≈ 87.2 µM)	> 64	≤ 0.03	32 (≈ 43.6 µM)	≤ 0.03	0.12 (≈ 0.164 µM)	8 (≈ 10.9 µM)	2 (≈ 2.73 µM)	128 (≈ 174 µM)
NC[C@H]1O[C@H](O[C@H]2[C@H](O)[C@@H](O[C@H]3O[C@H](CO)[C@@H](O)[C@H](N)[C@H]3O)[C@H](N)C[C@@H]2N)[C@H](N)C[C@@H]1O [TOBRAMYCIN]	8 (≈ 17.1 µM)	16 (≈ 34.2 µM)	4 (≈ 8.56 µM)	16 (≈ 34.2 µM)	4 (≈ 8.56 µM)	8 (≈ 17.1 µM)	16 (≈ 34.2 µM)	32 (≈ 68.4 µM)	1 (≈ 2.14 µM)	8 (≈ 17.1 µM)	4 (≈ 8.56 µM)	≤ 0.03	1 (≈ 2.14 µM)	0.5 (≈ 1.07 µM)	8 (≈ 17.1 µM)
CC[C@H]1OC(=O)[C@H](C)[C@@H](O[C@H]2C[C@@](C)(OC)[C@@H](O)[C@H](C)O2)[C@H](C)[C@@H](O[C@@H]2O[C@H](C)C[C@H](N(C)C)[C@H]2O)[C@](C)(O)C[C@@H](C)CN(C)[C@H](C)[C@@H](O)[C@]1(C)O [AZITHROMYCIN]	0.5 (≈ 0.668 µM)	2 (≈ 2.67 µM)	0.5 (≈ 0.668 µM)	16 (≈ 21.4 µM)	0.5 (≈ 0.668 µM)	64 (≈ 85.4 µM)	8 (≈ 10.7 µM)	> 64	≤ 0.03	2 (≈ 2.67 µM)	≤ 0.03	0.06 (≈ 0.0801 µM)	32 (≈ 42.7 µM)	0.5 (≈ 0.668 µM)	128 (≈ 171 µM)
